Data from ChEMBL document CHEMBL1275477, “Discovery and characterization of QPT-1, the progenitor of a new class of bacterial topoisomerase inhibitors” (Antimicrob Agents Chemother, 2008).
Converted amounts (≈) assume the structure as drawn.

Columns and labels:
[1] = Inhibition of Escherichia coli DNA gyrase by gel electrophoresis
Escherichia coli [2] = test: Antibacterial activity against acrAB-deficient Escherichia coli UC31701 by broth microdilution method; type: functional
Outline: (§1)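 Broth microdilution MIC following National Committee for Clinical Laboratory Standards methods. Plasmid-borne GyrB in transformed S. aureus strains was overexpressed by adding 100 ng/ml doxycycline.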

[3] = Volume of distribution at steady state in lethal systemic CF-1 mouse infection model at 21.6 mg/kg, iv; type: ADME, organism-based; set-up: dose 21.6 mg/kg, route intravenous; details: in vivo, read-out: Vdss
[4] = Cmax in lethal systemic CF-1 mouse infection model at 21.6 mg/kg, iv; type: ADME, organism-based; set-up: dose 21.6 mg/kg, route intravenous; details: in vivo
Outline: (§2)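 Mouse pharmacokinetics: single dose in 0.2 ml, given orally (pH 4.5 acetate-buffered 20% DMSO–methylcellulose suspension) or intravenously (20% hydroxypropyl beta-cyclodextrin, pH 7 phosphate buffer). Plasma sampled to 480 min: iv at 0, 2, 15, 30, 60, 120, 240, 480 min; oral at 0, 20, 30, 60, 120, 240, 360, 480 min. Three mice per time point; mean concentration–time data analysed noncompartmentally.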

Staphylococcus aureus [5] = test: Antibacterial activity against norA-deficient Staphylococcus aureus RN4220 by broth microdilution method; type: functional; outline: as §1
[6] = Half life in lethal systemic CF-1 mouse infection model at 20.3 mg/kg, po; type: ADME, organism-based; set-up: dose 20.3 mg/kg, route oral; details: in vivo; outline: as §2
[7] = system: Staphylococcus epidermidis; test: Antibacterial activity against methicillin and ciprofloxacin-resistant Staphylococcus epidermidis UC12084 by broth microdilution method; type: functional; outline: as §1
Staphylococcus aureus [8] = test: Antibacterial activity against methicillin-resistant Staphylococcus aureus UC9213 by broth microdilution method; type: functional; outline: as §1
Streptococcus pyogenes = test: Antibacterial activity against Streptococcus pyogenes UC152 by broth microdilution method; type: functional; outline: as §1
Staphylococcus aureus [9] = test: Antibacterial activity against quinoline pyrimidine trione-resistant Staphylococcus aureus ATCC 29213 by broth microdilution method; type: functional; outline: as §1
Staphylococcus aureus [10] = test: Antibacterial activity against methicillin-resistant Staphylococcus aureus UC9213 in orally dosed lethal systemic CF-1 mouse infection model; type: functional; details: UC9213, po
Outline: (§3)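 Lethal systemic infection in female CF-1 mice (20 g), infected intraperitoneally with enough bacteria to kill 90–100% of untreated mice. Thawed cultures were suspended in brain heart infusion broth with 4% (wt/vol) dried brewer's yeast. Drug given orally or subcutaneously at 1 and 5 h postinfection, at five or more dose levels, six mice per level. Survival followed for 1 week; ED50 by probit analysis.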

Staphylococcus aureus [11] = test: Antibacterial activity against Staphylococcus aureus RN4220 by broth microdilution method; type: functional; outline: as §1
Moraxella catarrhalis = test: Antibacterial activity against Moraxella catarrhalis UC3067 by broth microdilution method; type: functional; outline: as §1
Escherichia coli [12] = test: Antibacterial activity against Escherichia coli UC6674 by broth microdilution method; type: functional; outline: as §1
Streptococcus pneumoniae [13] = test: Antibacterial activity against Streptococcus pneumoniae UC9912 by broth microdilution method; type: functional; outline: as §1
Staphylococcus aureus [14] = test: Antimicrobial activity against Staphylococcus aureus RN4220 expressing gyrB D437N mutant gene by broth microdilution method; type: functional; outline: as §1
Enterococcus faecalis = test: Antibacterial activity against Enterococcus faecalis UC9217 by broth microdilution method; type: functional; outline: as §1
Staphylococcus aureus [15] = test: Antibacterial activity against methicillin-susceptible Staphylococcus aureus UC9218 by broth microdilution method; type: functional; outline: as §1
[16] = Cmax in lethal systemic CF-1 mouse infection model at 20.3 mg/kg, po; type: ADME, organism-based; set-up: dose 20.3 mg/kg, route oral; details: in vivo; outline: as §2
Staphylococcus aureus [17] = test: Antimicrobial activity against Staphylococcus aureus 286607-R1 by broth microdilution method; type: functional; outline: as §1
Mus musculus = test: Toxicity in lethal systemic CF-1 mouse infection model assessed as adverse effects at 200 mg/kg, po; type: organism-based; set-up: dose 200 mg/kg, route oral; details: in vivo
[18] = AUC (0 to infinity) in lethal systemic CF-1 mouse infection model at 20.3 mg/kg, po; type: ADME, organism-based; set-up: dose 20.3 mg/kg, route oral, time infinity; details: in vivo; outline: as §2
[19] = Clearance in lethal systemic CF-1 mouse infection model at 21.6 mg/kg, iv; type: ADME, organism-based; set-up: dose 21.6 mg/kg, route intravenous; details: in vivo; outline: as §2
Staphylococcus aureus [20] = test: Antibacterial activity against Staphylococcus aureus UC9218 by broth microdilution method in presence of 25% serum; type: functional; outline: as §1
Staphylococcus aureus [21] = test: Antimicrobial activity against Staphylococcus aureus MW2 harboring parC R400C mutant gene by broth microdilution method; type: functional; outline: as §1
[22] = Inhibition of Escherichia coli DNA topoisomerase 4 by gel electrophoresis
[23] = Tmax in lethal systemic CF-1 mouse infection model at 20.3 mg/kg, po; type: ADME, organism-based; set-up: dose 20.3 mg/kg, route oral; details: in vivo; outline: as §2
Escherichia coli [24] = test: Antibacterial activity against tolC-deficient Escherichia coli UC31708 by broth microdilution method; type: functional; outline: as §1
Staphylococcus aureus [25] = test: Antibacterial activity against ciprofloxacin-resistant Staphylococcus aureus ATCC 29213 by broth microdilution method; type: functional; outline: as §1
Staphylococcus aureus [26] = test: Antibacterial activity against Staphylococcus aureus UC9218 by broth microdilution method in presence of 50% serum; type: functional; outline: as §1
Staphylococcus aureus [27] = test: Antibacterial activity against methicillin and ciprofloxacin-resistant Staphylococcus aureus UC12673 by broth microdilution method; type: functional; outline: as §1
Staphylococcus aureus [28] = test: Antibacterial activity against methicillin-susceptible Staphylococcus aureus by broth microdilution method; type: functional; outline: as §1
[29] = Oral bioavailability in lethal systemic CF-1 mouse infection model at 20.3 mg/kg, po; type: ADME, organism-based; details: in vivo; outline: as §2
Staphylococcus aureus [30] = test: Antibacterial activity against Staphylococcus aureus ATCC 29213 by broth microdilution method; type: functional; outline: as §1
Staphylococcus aureus [31] = test: Antibacterial activity against methicillin-resistant Staphylococcus aureus UC9213 infected in subcutaneously dosed lethal systemic CF-1 mouse infection model; type: functional; details: UC9213, sc; outline: as §3
[32] = Half life in lethal systemic CF-1 mouse infection model at 21.6 mg/kg, iv; type: ADME, organism-based; set-up: dose 21.6 mg/kg, route intravenous; details: in vivo; outline: as §2
Staphylococcus aureus [33] = test: Antimicrobial activity against methicillin-resistant Staphylococcus aureus SUAR 1015-01 harboring gyrA S84L, parC S80F and parE S189R mutant gene by broth microdilution method; type: functional; outline: as §1
[34] = AUC (0 to infinity) in lethal systemic CF-1 mouse infection model at 21.6 mg/kg, iv; type: ADME, organism-based; set-up: time infinity, dose 21.6 mg/kg, route intravenous; details: in vivo; outline: as §2
Staphylococcus aureus [35] = test: Antibacterial activity against methicillin-resistant Staphylococcus aureus by broth microdilution method; type: functional; outline: as §1
Streptococcus pneumoniae [36] = test: Antibacterial activity against Streptococcus pneumoniae UC15142 by broth microdilution method; type: functional; outline: as §1
Streptococcus pneumoniae [37] = test: Antibacterial activity against Streptococcus pneumoniae by broth microdilution method; type: functional; outline: as §1
Staphylococcus aureus [38] = test: Antimicrobial activity against Staphylococcus aureus 286607-R1 harboring wild type gyrB by broth microdilution method; type: functional; outline: as §1
[39] = Inhibition of human DNA topoisomerase 4 by gel electrophoresis
Staphylococcus aureus [40] = test: Antimicrobial activity against Staphylococcus aureus USA200 harboring […] S84L and parC R400C mutant gene by broth microdilution method; type: functional; outline: as §1
Haemophilus influenzae [41] = test: Antibacterial activity against Haemophilus influenzae UC30063 by broth microdilution method; type: functional; outline: as §1
Haemophilus influenzae [42] = test: Antibacterial activity against acrAB-deficient Haemophilus influenzae 31809 by broth microdilution method; type: functional; outline: as §1
Enterococcus faecium = test: Antibacterial activity against Enterococcus faecium UC12712 by broth microdilution method; type: functional; outline: as §1
Streptococcus pneumoniae [43] = test: Antibacterial activity against ciprofloxacin-resistant Streptococcus pneumoniae by broth microdilution method; type: functional; outline: as §1
Staphylococcus aureus [44] = test: Antimicrobial activity against Staphylococcus aureus COL harboring gyrB V28A mutant gene by broth microdilution method; type: functional; outline: as §1
Staphylococcus aureus [45] = test: Antibacterial activity against ciprofloxacin-resistant Staphylococcus aureus by broth microdilution method; type: functional; outline: as §1

Structure (SMILES): CC1CN2c3ccc([N+](=O)[O-])cc3CC3(C(=O)NC(=O)NC3=O)C2C(C)O1 (racemic)
- IC50 [1]: 9 µM
- MIC (Escherichia coli [2]): 0.125 µg/mL (≈ 0.334 µM)
- Vd [3]: 0.623 L/kg
- Cmax [4]: 15700 ng/mL
- MIC (Staphylococcus aureus [5]): 1 µg/mL (≈ 2.67 µM)
- half-life [6]: 0.927 h
- MIC [7]: 1 µg/mL (≈ 2.67 µM)
- MIC (Staphylococcus aureus [8]): 1 µg/mL (≈ 2.67 µM)
- MIC (Streptococcus pyogenes): 2 µg/mL (≈ 5.34 µM)
- MIC (Staphylococcus aureus [9]): 8 µg/mL (≈ 21.4 µM)
- ED50 (Staphylococcus aureus [10]): 19.5 mg/kg
- MIC (Staphylococcus aureus [11]): 1 µg/mL (≈ 2.67 µM)
- MIC (Moraxella catarrhalis): 2 µg/mL (≈ 5.34 µM)
- MIC (Escherichia coli [12]): 4 µg/mL (≈ 10.7 µM)
- MIC (Streptococcus pneumoniae [13]): 4 µg/mL (≈ 10.7 µM)
- MIC (Staphylococcus aureus [14]): 1 µg/mL (≈ 2.67 µM)
- MIC (Enterococcus faecalis): 4 µg/mL (≈ 10.7 µM)
- MIC (Staphylococcus aureus [15]): 1 µg/mL (≈ 2.67 µM)
- Cmax [16]: 15700 ng/mL
- MIC (Staphylococcus aureus [17]): 16 µg/mL (≈ 42.7 µM)
- Activity (Mus musculus): Non-toxic
- AUC(0-inf) [18]: 27600 ng·h/mL
- clearance [19]: 11.6 mL/min/kg
- MIC (Staphylococcus aureus [20]): 2 µg/mL
- MIC (Staphylococcus aureus [21]): 1 µg/mL (≈ 2.67 µM)
- IC50 [22]: 30 µM
- Tmax [23]: 1 h
- MIC (Escherichia coli [24]): < 0.06 µg/mL
- MIC (Staphylococcus aureus [25]): 1 µg/mL (≈ 2.67 µM)
- MIC (Staphylococcus aureus [26]): 4 µg/mL
- MIC (Staphylococcus aureus [27]): 1 µg/mL (≈ 2.67 µM)
- MIC50 (Staphylococcus aureus [28]): 1 µg/mL (≈ 2.67 µM)
- MIC90 (Staphylococcus aureus [28]): 1 µg/mL (≈ 2.67 µM)
- bioavailability [29]: 94.7%
- MIC (Staphylococcus aureus [30]): 1 µg/mL (≈ 2.67 µM)
- ED50 (Staphylococcus aureus [31]): 12.5 mg/kg
- half-life [32]: 1.22 h
- MIC (Staphylococcus aureus [33]): 0.5 µg/mL (≈ 1.34 µM)
- AUC(0-inf) [34]: 31000 ng·h/mL
- MIC (Staphylococcus aureus [35]): 1 µg/mL (≈ 2.67 µM)
- MIC50 (Staphylococcus aureus [35]): 1 µg/mL (≈ 2.67 µM)
- MIC90 (Staphylococcus aureus [35]): 2 µg/mL (≈ 5.34 µM)
- MIC (Streptococcus pneumoniae [36]): 4 µg/mL (≈ 10.7 µM)
- MIC50 (Streptococcus pneumoniae [37]): 4 µg/mL (≈ 10.7 µM)
- MIC90 (Streptococcus pneumoniae [37]): 8 µg/mL (≈ 21.4 µM)
- MIC (Staphylococcus aureus [38]): 4 µg/mL (≈ 10.7 µM)
- IC50 [39]: 200 µM
- MIC (Staphylococcus aureus [40]): 1 µg/mL (≈ 2.67 µM)
- MIC (Haemophilus influenzae [41]): 0.5 µg/mL (≈ 1.34 µM)
- MIC (Haemophilus influenzae [42]): < 0.06 µg/mL
- MIC (Enterococcus faecium): 8 µg/mL (≈ 21.4 µM)
- MIC50 (Streptococcus pneumoniae [43]): 4 µg/mL (≈ 10.7 µM)
- MIC90 (Streptococcus pneumoniae [43]): 8 µg/mL (≈ 21.4 µM)
- MIC (Staphylococcus aureus [44]): 1 µg/mL (≈ 2.67 µM)
- MIC50 (Staphylococcus aureus [45]): 1 µg/mL (≈ 2.67 µM)
- MIC90 (Staphylococcus aureus [45]): 1 µg/mL (≈ 2.67 µM)
